Source: PubChem (The Scripps Research Institute Molecular Screening Center)
Shown are actives, neighbours in structure and some others; about 1.2% of the full set was active somewhere.
IDE inh – human IDE inhibitors in live cells, primary screen, fluorescence polarization, HEK cells, FAbetaB substrate; inhibition, % at 5.59 µM; AID 434962, 2010; Insulin-degrading enzyme (Homo sapiens), P14735; FAbetaB cleavage; 320,000 tested, 0.41% active;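 active = percent inhibition above the average of all tested compounds plus 3 SD, set per screening campaign, cut at about 16% in these data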;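 note: IDE supplied by intact live HEK cells; FP after avidin binding of uncleaved biotin substrate so inhibition keeps polarization high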
IDE act – human IDE activators in live cells, primary screen, fluorescence polarization, HEK cells, FAbeta-B substrate; Insulin-degrading enzyme (Homo sapiens), P14735; 340,000 tested, 0.073% active; activation, % at 5.96 µM; FAbeta-B cleavage; 0% vehicle, 100% cell-free pure enzyme wells;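 active = activation above the mean of all tested compounds plus 3 SD, set per screening campaign, cut at about 17% in these data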
PREPL inh – PREPL enzyme inhibitors, primary screen, biochemical, fluorescence polarization. Prolyl endopeptidase-like (Homo sapiens), Q4J6C6. recombinant PREPL, fluorescence polarization activity-based probe. inhibition, % at 5.96 µM. 320,000 tested, 0.68% active. AID 2751, 2010; in the data active = inhibition above about 43%
Target sequence (Q4J6C6 whole entry, looked up): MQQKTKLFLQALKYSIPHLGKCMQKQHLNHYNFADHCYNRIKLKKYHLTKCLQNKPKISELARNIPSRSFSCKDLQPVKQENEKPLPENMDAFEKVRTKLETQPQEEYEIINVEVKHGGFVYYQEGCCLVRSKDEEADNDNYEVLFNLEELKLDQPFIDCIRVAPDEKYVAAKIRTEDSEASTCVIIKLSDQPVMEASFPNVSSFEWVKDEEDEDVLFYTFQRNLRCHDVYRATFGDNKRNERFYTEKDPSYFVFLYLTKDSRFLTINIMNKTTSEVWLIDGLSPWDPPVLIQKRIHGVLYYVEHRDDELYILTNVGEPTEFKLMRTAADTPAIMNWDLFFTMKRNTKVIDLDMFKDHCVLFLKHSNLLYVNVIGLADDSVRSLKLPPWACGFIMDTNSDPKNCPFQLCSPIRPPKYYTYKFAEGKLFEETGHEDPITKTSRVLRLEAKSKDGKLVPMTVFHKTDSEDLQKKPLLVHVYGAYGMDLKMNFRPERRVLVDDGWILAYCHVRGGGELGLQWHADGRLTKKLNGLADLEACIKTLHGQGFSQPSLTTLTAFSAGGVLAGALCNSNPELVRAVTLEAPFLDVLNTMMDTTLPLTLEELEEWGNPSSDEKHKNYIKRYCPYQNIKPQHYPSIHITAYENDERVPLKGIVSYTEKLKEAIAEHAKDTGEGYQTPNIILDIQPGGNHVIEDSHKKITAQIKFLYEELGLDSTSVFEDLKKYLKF
ARFGAP1 inh – inhibitors of rat ARFGAP1 GAP activity, primary screen, biochemical, fluorescence polarization, GDP tracer | ADP-ribosylation factor GTPase-activating protein 1 (Rattus norvegicus), Q62848 | Arfgap1-stimulated ARF1 GTP hydrolysis, GDP FP detection | inhibition, % at 16.5 µM | 360,000 tested, 0.26% active | AID 651572, 2012;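 active = inhibition above a per-plate limit, mean inhibition of low control wells plus 3 SD, cut at about 25% in these data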
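System: truncated rat Arfgap1 GAP domain / Benchmarks: high control wells lacking Arfgap1, low control full reaction with DMSO / Times: compound-enzyme preincubation 20 min, reaction 120 min, detection 60 min, 25 °C / Repeats: one replicate per compound / Also added: human ARF1(Δ1-17)-GTP substrate / Measured by: Tracer-displacement fluorescence polarization with EDTA stop, 620/688 nm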
ASAP1 GAP inh – inhibitors of human ASAP1 ArfGAP activity, primary screen, biochemical, fluorescence polarization | Arf-GAP with SH3 domain, ANK repeat and PH domain-containing protein 1 (Homo sapiens), … | ASAP1-stimulated ARF1 GTP hydrolysis, GDP FP detection | inhibition, % at 16.5 µM | 360,000 tested, 0.19% active | AID 624377, 2012; in the data active = inhibition above about 25%
IDE cell inh cf – human IDE inhibitors in live cells, confirmation, fluorescence polarization, HEK cells, FAbetaB substrate | shares compounds with IDE inh | FAbetaB cleavage | inhibition, % at 5.59 µM | 1,200 tested, 51% active | AID 435028, 2010;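 active = mean inhibition across triplicate wells above the cutoff set by the earlier primary insulin-degrading enzyme screen, cut at about 16% in these data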
HEK293 tox – cytotoxicity in HEK cells, cytotoxicity control for IDE inhibitor project, cell-based, luminescence. AID 449730, 2010. shares compounds with IDE inh. 1,200 tested, 28% active. inhibition, % at 5.59 µM. HEK293 cytotoxicity, ATP luminescence; in the data active = inhibition above about 22%
Each line names hits and unclear results; the compound was inactive in the other large screens (follow-up assays come after a bar, where shown).

O=C(COC(=O)/C=C/c1ccc(Cl)cc1)Nc1ccc2[nH]c(=O)[nH]c2c1	none
O=C(Nc1ccc(F)cc1)C(=O)C1C(=O)Nc2ccccc21 (configuration not stated)	none
CCOC1=C/C(=C/c2c(N)n3nc(S(=O)(=O)CC)sc3nc2=O)C=CC1=O	IDE inh 21.8 | IDE cell inh cf 112.3 | HEK293 tox inactive
COc1ccc(-n2c(=O)c(CCC(=O)NCCc3ccccc3F)nc3ccccc32)cc1	none
COC(=O)c1ccc2c(c1)C(=O)/C(=C/c1ccc(O)cc1)O2	IDE inh 54.8 | IDE cell inh cf 86.3 | HEK293 tox inactive
COc1ccc(CNC(=O)C2CCC(CNC(=O)[C@@H]3Cc4ccccc4CN3)CC2)cc1 (some centres not stated)	none
O=C1CCCCC1(c1ccccc1)c1ccccc1	none (no result: IDE inh, PREPL inh)
O=C1CC(=O)N(Cc2ccco2)C(=O)N1	IDE inh 21.3 | IDE cell inh cf inactive | HEK293 tox inactive
N#CCN(C(=O)COC(=O)CCCNC(=O)c1ccc(Cl)cc1)c1ccccc1	none
CCN(CC(=O)NCc1ccc(F)cc1)CC(=O)NC1CCCC1	none
N#C/C(C(=O)Nc1ccc(Cl)cc1)=C(/S)Nc1ccccc1	IDE inh 45.5 | IDE cell inh cf inactive | HEK293 tox 24.1
CC(N=C1NS(=O)(=O)c2ccccc21)C(=O)NCCCc1ccccc1 (configuration not stated)	none
O=C(Nc1ccccc1SCC1CSc2nc3ccccc3c(=O)n21)c1ccccc1 (configuration not stated)	IDE inh 18.2 | IDE cell inh cf inactive | HEK293 tox inactive
C[C@H](NC(=O)c1ccccc1)C(=O)N1CCN(Cc2ccc3c(c2)OCO3)CC1	none
O=C(c1ccc(Br)c(S(=O)(=O)N2CCOCC2)c1)N1CCN(C/C=C/c2ccccc2)CC1	none (no result: IDE inh, PREPL inh)
O=c1c2ccccc2sn1-c1ccccc1F	none (no result: IDE inh, IDE act, PREPL inh)
CCCOC(=O)c1ccc(Oc2coc3c(CN(CC)CC)c(O)ccc3c2=O)cc1	IDE inh 20 | IDE cell inh cf inactive | HEK293 tox inactive
O=c1c2cc(F)ccc2sn1-c1ccccc1	IDE inh 60 | IDE cell inh cf 33 | HEK293 tox 83
COc1ccc(Cl)cc1NC(=O)C1CCCN(c2cc(C)nc3ncnn23)C1 (configuration not stated)	IDE inh 16 | IDE cell inh cf inactive | HEK293 tox inactive
COc1ccc(NS(=O)(=O)c2cccc(C(=O)NCC(c3ccco3)N3CCCC3)c2)cc1 (configuration not stated)	none
CCc1ccc(N2CC(C(=O)N3CCN(c4ccccn4)CC3)CC2=O)cc1 (configuration not stated)	none
N#C/C(=C\c1ccc(N2CCOCC2)o1)C(=O)NCC1CCCO1 (configuration not stated)	IDE inh 17 | IDE cell inh cf 22 | HEK293 tox inactive
O=C(Nc1ccc(N2CCOCC2)c(Cl)c1)c1ccc(Cl)cc1	IDE inh 18 | IDE cell inh cf inactive | HEK293 tox inactive
CN(C)c1ccc(C(=O)NCC(c2cccs2)N2CCOCC2)cc1 (configuration not stated)	none
CCNC(=O)OCc1cn(-c2ccc(Cl)cc2)nn1	none
CCOc1ccc(Cl)cc1/C=N/NC(=O)CNC(=O)c1ccccc1	IDE inh 26 | IDE cell inh cf inactive | HEK293 tox inactive
COc1cccc(C(=O)N2CCCc3ccccc32)c1OC	none (no result: IDE inh, IDE act, PREPL inh)
CC(C)(O)/C=C/C[C@](C)(O)C1CC[C@]2(C)C1[C@H](O[C@H]1O[C@@H](CO)[C@H](O)[C@@H](O)[C@@H]1O)CC1[C@@]3(C)CC[C@H](O)C(C)(C)C3[C@@H](O)C[C@]12C (some centres not stated)	none
CCOc1ccc(NC(=O)Cn2sc3nc(C)cc(C)c3c2=O)cc1	IDE inh 39.9 (no result: ARFGAP1 inh, ASAP1 GAP inh) | IDE cell inh cf inactive | HEK293 tox 79.2
CCOC(=O)N1CCN(C(=O)c2cccn3c(=O)c4cc(Cl)ccc4nc23)CC1	IDE inh 16 | IDE cell inh cf inactive | HEK293 tox inactive
FC(F)Oc1ccc(C2=Nn3c(nnc3-c3ccccc3Cl)SC2)cc1OCC1CC1	none
COc1ccc(CNC(=O)CN(C(=O)CCC(=O)Nc2ccccn2)c2ccc3c(c2)OCO3)cc1	none
CC(=O)N1c2ccc(S(=O)(=O)N3CCCC(C(=O)NCc4ccccc4)C3)cc2CC1C (configuration not stated)	none
CS(=O)(=O)N1CCC(C(=O)Nc2cccc([N+](=O)[O-])c2)CC1	none
CN1/C(=C\C=C2/SC(=S)NC2=O)C(C)(C)c2ccccc21	IDE inh 115.8 | IDE cell inh cf 151.6 | HEK293 tox 37.7
COc1ccc(Cc2c(-c3ccc(Cl)cc3)nc3c(C)cc(Br)cn23)c(C)c1	none (no result: IDE inh, IDE act, PREPL inh)
Cc1nc2ccc(NC(=S)NC3CCCCC3)cc2nc1C	IDE inh 21.1 | IDE cell inh cf inactive | HEK293 tox inactive
C=CCN1C(=O)[C@@H]2Cc3c([nH]c4ccccc34)C(c3ccc(O)cc3)N2C1=S (some centres not stated)	IDE inh 25 (no result: ARFGAP1 inh, ASAP1 GAP inh) | IDE cell inh cf inactive | HEK293 tox 22
CC(C)[C@H](NC(=O)c1ccc(C(C)(C)C)cc1)C(=O)N1CCN(Cc2ccc3c(c2)OCO3)CC1	IDE inh 19 | IDE cell inh cf inactive | HEK293 tox 53
O=C(c1ccc(NS(=O)(=O)c2ccccc2)cc1)N1CCOCC1	none
CCSC1=NSC2=NC(=O)/C(=C\c3coc4ccccc4c3=O)C(=N)N12	IDE inh 55 | IDE cell inh cf 51 | HEK293 tox inactive
O=C(N/N=C\c1c(O)ccc2ccccc12)c1ccc(Cn2cccn2)o1	IDE inh 41.9 | IDE cell inh cf 62.9 | HEK293 tox 67.7
COc1cc2ncnc(NCc3cccc(F)c3F)c2cc1OC	IDE inh 18 | IDE cell inh cf inactive | HEK293 tox inactive
COC1=C/C(=C/c2c(N)n3nc(CC(=O)N4CCCCC4)sc3nc2=O)C=CC1=O	none (no result: ARFGAP1 inh, ASAP1 GAP inh)
O=C(Cn1sc2ccccc2c1=O)Nc1ccc(Cl)cc1	none (no result: IDE inh, IDE act, PREPL inh)
O=C(CC1Sc2ccccc2NC1=O)Nc1cccc(-c2nnc3n2CCCCC3)c1 (configuration not stated)	IDE inh 17 | IDE cell inh cf inactive | HEK293 tox inactive
CC(=O)Cc1cc(O)c2ccccc2c1OC(=O)c1ccccc1	IDE inh 43.1 | IDE cell inh cf 36.8 | HEK293 tox inactive
Cc1cc(=O)oc2c3c(cc(OCC(=O)NCc4ccncc4)c12)OC(C)(C)CC3	IDE inh 21.6 | IDE cell inh cf inactive | HEK293 tox 24.3
